According to ChEMBL document CHEMBL1795294, “Modulation of the activity of histone acetyltransferases by long chain alkylidenemalonates (LoCAMs)” (Bioorg Med Chem, 2011):
Blank lines part the entries; values can stand above or below the compound they belong to. Active and inactive are the calls of the source. The calls are words filed in the database; no cut-off is given here.

Legend:
U-937 [1] = test: Cell cycle arrest in human U937 cells assessed as accumulation at S phase at 25 uM after 30 hrs using propidium iodide staining by flow cytometry; format: functional, cell-based
Outline: (§1)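 U937 cells kept at 200,000 cells/mL, 37 °C, 5% CO2, treated 30 h at 50 or 25 µM. Phase distribution by flow cytometry. Three independent experiments, mean ± SD.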

U-937 [2] = test: Induction of apoptosis in human U937 cells at 25 uM after 30 hrs using annexin V/propidium iodide double-staining by FACS analysis; format: functional, cell-based
Outline: (§2)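 U937 cells at 200,000 cells/mL, 37 °C, 5% CO2, exposed 30 h at 50 or 25 µM. Dose–response runs used 5–200 µM, with IC50 taken as the concentration giving 50% apoptosis. Annexin V/propidium iodide double staining, apoptotic subpopulations counted by FACS. Three independent experiments, mean ± SD.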

[3] = biological target: Histone acetyltransferase KAT2B (Homo sapiens) (UniProt Q92831); test: Inhibition of human recombinant KAT2B using histone H4 peptide as substrate at 50 uM after 2 hrs
Outline: (§3)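 Human PCAF (200 ng) in KAT buffer with 10 µg histone H4 peptide (aa 2–24), 20 µM acetyl-CoA with 0.5 µCi/mL [3H]-acetyl-CoA, and compound at 50 µM final, 2 h at 37 °C. Spotted on P81 paper in triplicate, washed with TCA then acetone, scintillation counted. Activity given as % of untreated control (100%).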

[4] = biological target: CREB-binding protein (Homo sapiens) (UniProt Q92793); test: Inhibition of human recombinant KAT3A expressed in Escherichia coli BL21 using histone H4 peptide as substrate at 50 uM after 2 hrs relative to control
Outline: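 Recombinant CBP fragment (aa 1098–1877) from E. coli BL21, affinity purified. Spotted on P81 paper in triplicate, washed with TCA/acetone, scintillation DPM compared with negative control, expressed as %.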

MCF7 [5] = test: Inhibition of histone acetyltransferase in human MCF7 cells assessed as increase of alpha-tubulin acetylation level at 15 uM after 15 mins by Western blotting; format: cell-based
Outline: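 MCF-7 cells grown in D-MEM at 200,000 cells/mL, 37 °C, 5% CO2, treated at 15 and 30 µM. Lysis in 50 mM Tris–HCl pH 7.4, 150 mM NaCl, 1% NP40, NaF, PMSF and protease inhibitors, 15 min at 4 °C. Bradford quantitation. Western blot with anti-acetyl-α-tubulin (1:1000), ERK1 as loading control.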

U-937 [6] = test: Induction of granulocytic differentiation in human U937 after […] using propidium iodide staining by FACS analysis; format: functional, cell-based
[7] = biological target: Histone acetyltransferase p300 (Homo sapiens) (UniProt Q09472); test: Binding affinity to immobilized His6-tagged human full-length KAT3B expressed in Sf9 cells by surface plasmon resonance assay
U-937 [8] = test: Inhibition of histone acetyltransferase in human U937 cells assessed as increase of acetylation of histone H4 at K5 at 50 uM after 24 hrs by Western blotting; format: cell-based
Outline: (§4)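 U937 cells treated 24 h at 50 µM. Acid-extracted histones (Triton buffer lysis, then 0.2 M HCl overnight at 4 °C) immunoblotted with site-specific antibodies (H3K9/K14/K18/K56ac, H4K5/K8/K16ac, pan-acetyl H4; 1:1000). Loading checked by Ponceau Red staining, or by histone H1 for pan-acetyl H4.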

U-937 [9] = test: Cell cycle arrest in human U937 cells assessed as accumulation at S phase at 50 uM after 30 hrs using propidium iodide staining by flow cytometry; format: functional, cell-based; outline: as §1
U-937 [10] = test: Inhibition of histone acetyltransferase in human U937 cells assessed as increase of acetylation of histone H3 at K9 at 50 uM after 24 hrs by Western blotting; format: cell-based; outline: as §4
U-937 [11] = test: Inhibition of histone acetyltransferase in human U937 cells assessed as inhibition of acetylation of histone H4 at K8 at 50 uM after 24 hrs by Western blotting; format: cell-based; outline: as §4
U-937 [12] = test: Inhibition of histone acetyltransferase in human U937 cells assessed as increase of pan-acetylated histone H4 level at 50 uM after 24 hrs by Western blotting; format: cell-based; outline: as §4
U-937 [13] = test: Inhibition of histone acetyltransferase in human U937 cells assessed as increase of acetylation of histone H4 at K8 at 50 uM after 24 hrs by Western blotting; format: cell-based; outline: as §4
U-937 [14] = test: Inhibition of histone acetyltransferase in human U937 cells assessed as increase of histone H3 acetylation level at 50 uM after 15 mins by Western blotting; format: cell-based
Outline: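 U937 cells treated at 50 µM. Histones prepared by Triton extraction buffer lysis, then overnight 0.2 M HCl extraction at 4 °C, Bradford quantitation. Immunoblot with pan-acetyl-H3 antibody (1:1000), Ponceau Red staining as loading check.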

MCF7 [15] = test: Inhibition of histone acetyltransferase in human MCF7 cells assessed as increase of alpha-tubulin acetylation level at 15 and 30 uM after 15 mins by Western blotting
[16] = biological target: Histone acetyltransferase p300 (Homo sapiens) (UniProt Q09472); test: Binding affinity to His6-tagged immobilized human KAT3B catalytic domain expressed in Sf9 cells by surface plasmon resonance assay
[17] = biological target: Histone deacetylase (Homo sapiens) (UniProt Q13547+O15379+Q9UBN7+Q92769+Q9UQL6+Q8WUI4+Q9BY41+Q96DB2+P56524+Q9UKV0+Q969S8); test: Inhibition of HDAC in human U937 cells at 50 uM after 15 mins by Western blotting; format: cell-based; conditions: U-937
[18] = biological target: Histone acetyltransferase KAT2B (Homo sapiens) (UniProt Q92831); test: Increase of human recombinant KAT2B acetylation activity using histone H4 peptide as substrate at 50 uM after 2 hrs; outline: as §3
U-937 [19] = test: Induction of apoptosis in human U937 cells at 50 uM after 30 hrs using annexin V/propidium iodide double-staining by FACS analysis; format: functional; outline: as §2
U-937 [20] = test: Inhibition of histone acetyltransferase in human U937 cells assessed as increase of acetylation of histone H4 at K16 at 50 uM after 24 hrs by Western blotting; format: cell-based; outline: as §4
U-937 [21] = test: Inhibition of histone acetyltransferase in human U937 cells assessed as increase of acetylation of histone H3 at K14 at 50 uM after 24 hrs by Western blotting; format: cell-based; outline: as §4
Albumin = Albumin (Bos taurus, UniProt P02769); test: Binding affinity to bovine serum albumin by surface plasmon resonance assay; conditions: cattle
U-937 [22] = test: Inhibition of histone acetyltransferase in human U937 cells assessed as increase of acetylation of histone H3 at K18 at 50 uM after 24 hrs by Western blotting; format: cell-based; outline: as §4
U-937 [23] = test: Inhibition of histone acetyltransferase in human U937 cells assessed as increase of acetylation of histone H3 at K56 at 50 uM after 24 hrs by Western blotting; format: cell-based; outline: as §4
U-937 [24] = test: Induction of apoptosis in human U937 cells after 30 hrs using annexin V/propidium iodide double-staining by FACS analysis; format: functional, cell-based; conditions: U-937, 30 h; outline: as §2
MCF7 [25] = test: Inhibition of histone acetyltransferase in human MCF7 cells assessed as increase of alpha-tubulin acetylation level after 15 mins by Western blotting; format: cell-based

CREB-binding protein (Homo sapiens), sequence (Q92793 2-2442 limits assumed): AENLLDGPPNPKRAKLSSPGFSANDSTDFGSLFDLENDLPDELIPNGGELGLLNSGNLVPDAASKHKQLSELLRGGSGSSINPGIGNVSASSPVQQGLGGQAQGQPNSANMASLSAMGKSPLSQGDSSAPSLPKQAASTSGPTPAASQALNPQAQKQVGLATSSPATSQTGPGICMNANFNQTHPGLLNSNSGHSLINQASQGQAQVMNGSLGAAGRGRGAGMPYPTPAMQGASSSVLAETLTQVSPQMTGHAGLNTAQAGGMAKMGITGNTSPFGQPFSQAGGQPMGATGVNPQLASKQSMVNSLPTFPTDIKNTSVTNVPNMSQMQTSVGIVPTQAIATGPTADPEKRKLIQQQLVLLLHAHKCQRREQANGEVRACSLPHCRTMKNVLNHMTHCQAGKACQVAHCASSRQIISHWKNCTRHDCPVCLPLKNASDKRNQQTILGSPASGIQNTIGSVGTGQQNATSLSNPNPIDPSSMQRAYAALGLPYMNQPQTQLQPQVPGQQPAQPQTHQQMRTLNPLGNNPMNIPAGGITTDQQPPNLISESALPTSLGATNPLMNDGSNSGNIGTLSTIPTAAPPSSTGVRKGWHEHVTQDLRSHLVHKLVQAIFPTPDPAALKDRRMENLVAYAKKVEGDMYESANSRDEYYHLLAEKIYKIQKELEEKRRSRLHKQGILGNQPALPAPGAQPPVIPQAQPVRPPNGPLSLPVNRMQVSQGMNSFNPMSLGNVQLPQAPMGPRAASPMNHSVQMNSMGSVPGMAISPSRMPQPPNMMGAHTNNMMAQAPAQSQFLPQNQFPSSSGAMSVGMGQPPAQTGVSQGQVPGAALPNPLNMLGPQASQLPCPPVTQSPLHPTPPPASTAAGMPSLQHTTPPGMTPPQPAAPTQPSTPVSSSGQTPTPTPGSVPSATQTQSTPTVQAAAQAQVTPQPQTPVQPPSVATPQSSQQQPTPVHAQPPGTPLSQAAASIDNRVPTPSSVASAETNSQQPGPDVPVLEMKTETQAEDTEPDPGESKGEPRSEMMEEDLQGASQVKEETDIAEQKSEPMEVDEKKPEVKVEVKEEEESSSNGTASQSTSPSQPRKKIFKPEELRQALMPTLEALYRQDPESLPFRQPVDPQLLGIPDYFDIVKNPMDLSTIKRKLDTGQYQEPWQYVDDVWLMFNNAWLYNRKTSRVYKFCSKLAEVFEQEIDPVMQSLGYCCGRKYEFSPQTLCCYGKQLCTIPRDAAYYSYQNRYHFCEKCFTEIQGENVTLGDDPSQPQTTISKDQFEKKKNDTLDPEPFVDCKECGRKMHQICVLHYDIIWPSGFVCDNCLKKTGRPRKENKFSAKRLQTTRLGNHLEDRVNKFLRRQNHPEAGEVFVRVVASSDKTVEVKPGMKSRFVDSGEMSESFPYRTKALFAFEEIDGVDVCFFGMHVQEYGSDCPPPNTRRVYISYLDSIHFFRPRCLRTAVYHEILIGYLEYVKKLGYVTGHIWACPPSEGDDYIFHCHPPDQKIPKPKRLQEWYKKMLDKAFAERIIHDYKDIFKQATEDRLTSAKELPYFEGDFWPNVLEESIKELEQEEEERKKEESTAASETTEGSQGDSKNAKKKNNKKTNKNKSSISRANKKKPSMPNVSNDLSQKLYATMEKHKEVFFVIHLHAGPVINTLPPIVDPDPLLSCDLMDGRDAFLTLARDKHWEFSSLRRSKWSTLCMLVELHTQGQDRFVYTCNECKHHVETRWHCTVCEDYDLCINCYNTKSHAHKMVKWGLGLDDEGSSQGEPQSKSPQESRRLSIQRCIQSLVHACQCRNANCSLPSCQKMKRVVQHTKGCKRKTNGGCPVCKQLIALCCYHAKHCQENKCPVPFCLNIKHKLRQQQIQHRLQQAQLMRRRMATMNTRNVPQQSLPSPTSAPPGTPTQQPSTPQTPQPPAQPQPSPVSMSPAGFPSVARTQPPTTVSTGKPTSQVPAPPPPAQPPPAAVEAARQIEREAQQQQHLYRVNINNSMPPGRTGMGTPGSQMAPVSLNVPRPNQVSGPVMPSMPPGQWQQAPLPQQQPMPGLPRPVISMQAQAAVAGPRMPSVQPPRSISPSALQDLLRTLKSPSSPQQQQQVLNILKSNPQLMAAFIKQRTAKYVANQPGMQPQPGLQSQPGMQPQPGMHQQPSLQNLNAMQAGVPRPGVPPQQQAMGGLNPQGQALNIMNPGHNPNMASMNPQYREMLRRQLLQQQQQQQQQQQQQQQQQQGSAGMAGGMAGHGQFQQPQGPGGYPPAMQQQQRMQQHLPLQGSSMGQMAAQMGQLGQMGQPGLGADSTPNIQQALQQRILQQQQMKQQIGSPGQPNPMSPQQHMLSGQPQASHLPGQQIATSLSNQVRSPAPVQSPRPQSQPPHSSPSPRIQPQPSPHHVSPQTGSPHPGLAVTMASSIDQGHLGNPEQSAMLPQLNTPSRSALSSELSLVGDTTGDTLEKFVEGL
Histone acetyltransferase KAT2B (Homo sapiens), sequence (Q92831 whole entry, looked up, the tested form may be a part): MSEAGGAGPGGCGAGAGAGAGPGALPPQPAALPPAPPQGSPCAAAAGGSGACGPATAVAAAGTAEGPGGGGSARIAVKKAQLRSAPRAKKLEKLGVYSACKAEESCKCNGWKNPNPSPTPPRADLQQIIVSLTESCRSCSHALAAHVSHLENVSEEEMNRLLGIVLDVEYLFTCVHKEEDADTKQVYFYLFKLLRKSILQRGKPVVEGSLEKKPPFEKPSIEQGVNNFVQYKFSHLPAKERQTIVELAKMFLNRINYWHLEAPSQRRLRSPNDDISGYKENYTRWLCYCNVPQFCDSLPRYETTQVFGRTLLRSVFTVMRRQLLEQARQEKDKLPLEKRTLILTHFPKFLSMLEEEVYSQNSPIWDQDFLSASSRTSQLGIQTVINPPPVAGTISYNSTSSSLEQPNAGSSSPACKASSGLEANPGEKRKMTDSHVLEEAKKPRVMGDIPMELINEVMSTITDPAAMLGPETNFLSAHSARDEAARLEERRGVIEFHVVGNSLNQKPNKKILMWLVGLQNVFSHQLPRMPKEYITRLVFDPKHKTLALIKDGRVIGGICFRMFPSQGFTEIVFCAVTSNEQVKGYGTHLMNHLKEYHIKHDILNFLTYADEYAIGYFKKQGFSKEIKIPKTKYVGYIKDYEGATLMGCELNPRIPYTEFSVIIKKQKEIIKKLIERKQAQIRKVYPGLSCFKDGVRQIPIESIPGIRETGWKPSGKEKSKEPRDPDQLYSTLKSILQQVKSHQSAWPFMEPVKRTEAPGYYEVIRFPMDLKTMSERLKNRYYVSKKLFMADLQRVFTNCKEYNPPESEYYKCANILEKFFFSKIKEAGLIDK
Albumin, sequence (P02769 whole entry): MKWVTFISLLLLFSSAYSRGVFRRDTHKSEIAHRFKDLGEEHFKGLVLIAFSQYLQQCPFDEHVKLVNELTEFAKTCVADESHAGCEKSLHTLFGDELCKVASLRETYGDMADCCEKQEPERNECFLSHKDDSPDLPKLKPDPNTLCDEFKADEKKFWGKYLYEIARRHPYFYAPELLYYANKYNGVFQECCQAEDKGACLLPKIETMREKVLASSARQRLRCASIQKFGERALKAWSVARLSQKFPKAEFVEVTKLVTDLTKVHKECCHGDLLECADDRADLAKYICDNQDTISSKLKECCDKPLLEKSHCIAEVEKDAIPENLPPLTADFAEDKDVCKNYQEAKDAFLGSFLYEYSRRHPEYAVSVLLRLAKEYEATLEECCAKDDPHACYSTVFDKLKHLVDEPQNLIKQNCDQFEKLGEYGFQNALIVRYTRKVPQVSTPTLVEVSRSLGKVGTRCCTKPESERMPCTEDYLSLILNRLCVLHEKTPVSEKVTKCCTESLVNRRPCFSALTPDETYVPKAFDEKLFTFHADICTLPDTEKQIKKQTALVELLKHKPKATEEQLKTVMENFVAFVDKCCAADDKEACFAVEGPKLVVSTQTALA

inhibition [3]: Active
inhibition [4]: Active
SMILES: CCCCCCCCCCCCCCCC(O)=C(C(=O)OCC)C(=O)OCC
Activity (U-937 [1]): inactive
Activity (U-937 [2]): inactive
inhibition (MCF7 [5]): Active
Activity (U-937 [6]): inactive

Activity [7]: Dose-dependent effect
Activity [16]: Dose-dependent effect
inhibition [17]: inactive
Activity [18]: Active
Activity (Albumin): Not Active
inhibition [4]: 79%
IC50 (U-937 [24]): 44.9 µM
SMILES: CCCCCCCCCCCCCCC=C(C(=O)OCC)C(=O)OCC
inhibition (U-937 [8]): inactive
Activity (U-937 [9]): Active
inhibition (U-937 [10]): Active
inhibition (U-937 [11]): inactive
inhibition (U-937 [12]): Active
inhibition (U-937 [13]): inactive
inhibition (U-937 [14]): Active
inhibition (MCF7 [15]): inactive
Activity (U-937 [19]): 94.4%
inhibition (U-937 [20]): inactive
inhibition (U-937 [21]): inactive
inhibition (U-937 [22]): Active
inhibition (U-937 [23]): inactive
Activity (U-937 [6]): inactive

Activity [18]: Active
inhibition [4]: Active
SMILES: CCCCCCCCCCCCCNC=C(C(=O)OCC)C(=O)OCC
Activity (U-937 [1]): inactive
Activity (U-937 [2]): inactive
Activity (U-937 [6]): inactive
inhibition (MCF7 [25]): Dose-dependent effect
